The values below come from ChEMBL document CHEMBL4350999, “Enhanced tumor retention of NTSR1-targeted agents by employing a hydrophilic cysteine cathepsin inhibitor” (Eur J Med Chem, 2019).

Series [1] in a line: Ratio of drug uptake in SCID mouse xenograted with human HT-29 cells assessed as tumour retention to drug uptake in large intestine of SCID mouse xenografted with human HT-29 cells measured after 72 hrs using 177Lu labelled compound. Format: ADME, tissue-based, Tumor/Large intestine. The method in brief: (§1)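 Female SCID mice (5 weeks old) received s.c. flank HT-29 cells (5 × 10^6 in Matrigel). At ~80 mm3, two weeks later, mice were randomized and given 10 μCi (0.37 MBq) of purified 177Lu conjugate i.v. by tail vein. Mice were killed at 4, 24 or 72 h. Tissues were weighed and gamma counted as %ID/g, mean ± SD, n = 5. Tumor-to-tissue ratios were calculated.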

Series [2] in a line: Ratio of drug uptake in SCID mouse xenograted with human HT-29 cells assessed as tumour retention to drug uptake in small intestine of SCID mouse xenografted with human HT-29 cells measured after 4 hrs using 177Lu labelled compound. It is filed as ADME, tissue-based, Tumor/Small intestine. The essentials: as §1
On the technique in general: In xenograft studies the graft and the host belong to different species.

Series [3] in a line: Ratio of drug uptake in SCID mouse xenograted with human HT-29 cells assessed as tumour retention to drug uptake in large intestine of SCID mouse xenografted with human HT-29 cells measured after 24 hrs using 177Lu labelled compound. It is filed as ADME, tissue-based, Tumor/Large intestine. The method in brief:
as §1

The nature of series [4]: Ratio of drug uptake in SCID mouse xenograted with human HT-29 cells assessed as tumour retention to drug uptake in lung of SCID mouse xenografted with human HT-29 cells measured after 24 hrs using 177Lu labelled compound. It is filed as ADME, tissue-based, Tumor/Lung. The method in brief:
as §1

The nature of series [5]: Ratio of drug uptake in SCID mouse xenograted with human HT-29 cells assessed as tumour retention to drug uptake in kidney of SCID mouse xenografted with human HT-29 cells measured after 4 hrs using 177Lu labelled compound. Format: ADME, tissue-based, Tumor/Kidney. The essentials:
as §1

Series [6] is described as follows: Ratio of drug uptake in SCID mouse xenograted with human HT-29 cells assessed as tumour retention to drug uptake in muscle of SCID mouse xenografted with human HT-29 cells measured after 24 hrs using 177Lu labelled compound. It is filed as ADME, tissue-based, Tumor/Muscle. The essentials:
as §1

Series [7] can be described thus: Ratio of drug uptake in SCID mouse xenograted with human HT-29 cells assessed as tumour retention to drug uptake in lung of SCID mouse xenografted with human HT-29 cells measured after 4 hrs using 177Lu labelled compound. Format: ADME, tissue-based, Tumor/Lung. The method in brief: as §1
A short description of series [8]: Ratio of drug uptake in SCID mouse xenograted with human HT-29 cells assessed as tumour retention to drug uptake in large intestine of SCID mouse xenografted with human HT-29 cells measured after 4 hrs using 177Lu labelled compound. It is filed as ADME, tissue-based, Tumor/Large intestine. The method in brief: as §1
A short description of series [9]: Ratio of drug uptake in SCID mouse xenograted with human HT-29 cells assessed as tumour retention to drug uptake in blood of SCID mouse xenografted with human HT-29 cells measured after 4 hrs using 177Lu labelled compound. Format: ADME, tissue-based, Tumor/Blood. The essentials: as §1
The nature of series [10]: Ratio of drug uptake in SCID mouse xenograted with human HT-29 cells assessed as tumour retention to drug uptake in muscle of SCID mouse xenografted with human HT-29 cells measured after 72 hrs using 177Lu labelled compound. It is filed as ADME, tissue-based, Tumor/Muscle. The method in brief: as §1
Series [11] in a line: Ratio of drug uptake in SCID mouse xenograted with human HT-29 cells assessed as tumour retention to drug uptake in spleen of SCID mouse xenografted with human HT-29 cells measured after 72 hrs using 177Lu labelled compound. Format: ADME, tissue-based, Tumor/Spleen. The essentials: as §1
Series [12] is described as follows: Ratio of drug uptake in SCID mouse xenograted with human HT-29 cells assessed as tumour retention to drug uptake in liver of SCID mouse xenografted with human HT-29 cells measured after 72 hrs using 177Lu labelled compound. Format: ADME, tissue-based, Tumor/Liver. The method in brief:
as §1

A short description of series [13]: Ratio of drug uptake in SCID mouse xenograted with human HT-29 cells assessed as tumour retention to drug uptake in small intestine of SCID mouse xenografted with human HT-29 cells measured after 24 hrs using 177Lu labelled compound. It is filed as ADME, tissue-based, Tumor/Small intestine. The method in brief:
as §1

Series [14] is described as follows: Ratio of drug uptake in SCID mouse xenograted with human HT-29 cells assessed as tumour retention to drug uptake in large intestine of SCID mouse xenografted with human HT-29 cells cotreated with D-lysine at 40 mg/kg measured after 24 hrs using 177Lu labelled compound. The following applies: in vivo. Format: ADME, organism-based, Tumor/Large intestine. The essentials:
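Female SCID mice (5 weeks old) carried subcutaneous flank HT-29 xenografts (5 × 10^6 cells in Matrigel), used at about 80 mm3. They received 10 μCi (0.37 MBq) of purified 177Lu-labelled conjugate i.v. by tail vein, with D-lysine 40 mg/kg co-injected. At 24 h p.i., tissues were excised, weighed and gamma-counted, and %ID/g and tumour-to-tissue ratios were calculated (n = 5).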

In series [15] the target is Neurotensin receptor type 1 (Homo sapiens, UniProt P30989). As to the kind of experiment: Substrate activity at neurotensin receptor in human HT-29 cells assessed as reduction in drug uptake in presence of NTRS1 peptide N1 using Eu labelled compound measured at 2 hrs by lysotracker green staining based confocal microscopic analysis. Format: cell-based. Further details: scale not given: the % may be the effect or the level left. The method in brief:
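HT-29 cells (1.25 × 10^5/well) were given natEu-labeled conjugate (5 μM) with or without NTSR1 peptide N1 (20 μM) for 2 h at 37 °C. LysoTracker Green (100 nM) was added for 1 h. Cells were PBS washed, formaldehyde fixed and imaged by confocal microscopy (ex 405 and 488 nm). Mean pixel intensity was normalized to cell count.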

A short description of series [16]: Stability of 177Lu labelled compound in human serum assessed as parent compound remaining at 37 degC after 3 hrs by RP-HPLC analysis. Format: ADME, cell-free. As to conditions: read-out: Stability. The method in brief:
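Radioconjugate (1.5 mCi, 55.5 MBq) was incubated in 300 μL human serum at 37 °C. At 1, 3 and 24 h, acetonitrile was added and samples were spun at 12,000×g for 5 min. Supernatant was dried under nitrogen, reconstituted in water and analyzed by radio-HPLC.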

Series [17] addresses T1, Procathepsin L (Homo sapiens, UniProt P07711). As to the kind of experiment: Binding affinity to cathepsin L in human HT-29 cells assessed as intracellular adduct formation at 0.74 MBq incubated for 4 hrs using 177Lu labelled compound by SDS-PAGE analysis. It is filed as cell-based. Further details: dose or concentration left out as unconfirmed. The method in brief: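 HT-29 cells (1 × 10^6/well) incubated 4 h at 37 °C with 177Lu conjugate (20 μCi, 0.74 MBq) in 1 mL medium, with or without E-64 (10 μM) or NTSR1 peptide N1 (20 μM). Cells washed and refed; at set times cells pooled, RIPA-lysed with protease inhibitor. Lysates heated 85 °C 2 min, run on 16% tris-glycine SDS-PAGE, and phosphor autoradiography taken after 72 h exposure.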

Series [18] is described as follows: Drug internalization in cytoplasm of human HT-29 cells within 2 hrs using Eu labelled compound by lysotracker green staining confocal microscopic analysis. Format: ADME, subcellular. The following applies: ht-29, 2 h. The essentials:
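HT-29 cells (1.25 × 10^5/well) incubated 2 h at 37 °C with natEu conjugate (5 μM), with or without N1 (20 μM). Lysotracker Green (100 nM) added for 1 h; cells washed, formaldehyde-fixed and imaged confocally at 405/488 nm excitation. Mean pixel intensity normalized to cell count.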

In series [19] the target is T1, Procathepsin L. As to the kind of experiment: Binding affinity to human liver cathepsin L assessed as protein-conjugate adduct formation incubated for 30 mins using 177Lu labelled compound by SDS-PAGE analysis. The method in brief: (§2)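 Purified human liver CatB or CatL (3 nM) in 50 mM sodium acetate/1 mM EDTA pH 5.0 incubated 30 min with 177Lu conjugate (500,000 cpm) in Tris/MgCl2/DTT buffer pH 5.5, alone or with E-64 (10 μM) or N1 (20 μM). Mixtures heated 85 °C 2 min, run on 16% tris-glycine gel at 110 V for 90 min, and read by phosphor autoradiography.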

In series [20] the target is Cathepsin B (Homo sapiens, UniProt P07858). Kind of series: Binding affinity to human liver cathepsin B assessed as protein-conjugate adduct formation incubated for 30 mins using 177Lu labelled compound by SDS-PAGE analysis. The essentials: as §2

Active and inactive are the calls of the source. The calls are words filed in the database; no cut-off is given here.

T1 sequence (P07711 114-333 limits assumed): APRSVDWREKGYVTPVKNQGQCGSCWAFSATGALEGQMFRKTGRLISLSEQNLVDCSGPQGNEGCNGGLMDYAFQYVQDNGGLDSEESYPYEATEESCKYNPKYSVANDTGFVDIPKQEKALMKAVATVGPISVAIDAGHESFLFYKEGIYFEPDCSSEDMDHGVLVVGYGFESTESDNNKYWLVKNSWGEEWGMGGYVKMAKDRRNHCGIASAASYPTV
Chain of Neurotensin receptor type 1 (P30989 whole entry): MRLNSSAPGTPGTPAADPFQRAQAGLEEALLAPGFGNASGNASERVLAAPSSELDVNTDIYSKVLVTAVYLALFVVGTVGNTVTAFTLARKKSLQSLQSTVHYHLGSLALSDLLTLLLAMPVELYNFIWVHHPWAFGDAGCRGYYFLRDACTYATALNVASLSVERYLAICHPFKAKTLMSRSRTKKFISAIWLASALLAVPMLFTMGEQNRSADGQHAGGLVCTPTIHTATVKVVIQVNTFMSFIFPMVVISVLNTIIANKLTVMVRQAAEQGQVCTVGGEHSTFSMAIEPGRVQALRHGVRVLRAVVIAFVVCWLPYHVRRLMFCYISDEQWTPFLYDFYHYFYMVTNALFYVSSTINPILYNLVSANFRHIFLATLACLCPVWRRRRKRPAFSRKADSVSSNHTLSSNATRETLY

In general, Kp refers to the ratio of the level in a tissue or fluid to that in plasma or blood. As for `Cc1cc(C)c(C(=O)OCC(=O)[C@H](CCCCNC(=O)CNC(=O)[C@@H](CO)NC(=O)[C@@H](CO)NC(=O)[C@@H](CO)NC(=O)Cn2cc(C[C@H](NC(=O)CN3CCN(CC(=O)O)CCN(CC(=O)O)CCN(CC(=O)O)CC3)C(=O)N[C@H](CO)C(=O)N[C@H](CO)C(=O)N[C@H](CO)C(=O)N[C@@H](CCCCN)C(=O)N3CCC[C@H]3C(=O)N(C)[C@@H](CCCNC(=N)N)C(=O)N[C@@H](CCCNC(=N)N)C(=O)N3CCC[C@H]3C(=O)N[C@@H](Cc3c(C)cc(O)cc3C)C(=O)N[C@H](C(=O)N[C@@H](CC(C)C)C(=O)O)C(C)(C)C)nn2)NC(=O)[C@H](Cc2ccccc2)NC(=O)OCc2ccccc2)c(C)c1`, the Ratio in series [1] turned out to be 1.9; in [2], 1.3; in series [3], 5; in [4], 2.2; in [5] it was 0.13; in [6] it was 30. Moreover, the Ratio in series [7] stood at 1.9; in series [8], 2.7; in [10], 16; in [11], 0.28; in [12], 0.6; in [13], 2. The Kp at 4 h in [9] was found to be 6.5.

Take `Cc1cc(O)cc(C)c1C[C@H](NC(=O)[C@@H]1CCCN1C(=O)[C@H](CCCNC(=N)N)NC(=O)[C@H](CCCNC(=N)N)N(C)C(=O)[C@@H]1CCCN1C(=O)[C@H](CCCCN)NC(=O)[C@@H](CO)NC(=O)[C@@H](CO)NC(=O)[C@@H](CO)NC(=O)[C@H](Cc1cn(CCNC(=O)[C@H](CCCNC(=N)N)NC(=O)[C@H](CC(C)C)NC(=O)C2OC2C(=O)O)nn1)NC(=O)CN1CCN(CC(=O)O)CCN(CC(=O)O)CCN(CC(=O)O)CC1)C(=O)N[C@H](C(=O)N[C@@H](CC(C)C)C(=O)O)C(C)(C)C` (some centres undefined): the Ratio in series [1] is 5.5; in series [2], 1.85; in [3] it was 6; in series [14] it was 8; in series [4] it was 15; in [5], 0.1. Further, the Ratio in [6] was determined as 137; in [7] it was 12.3; in series [8] it was 5.7; in series [10] it was 153; in [11] it was 2.4; in [12], 5.9. In addition, the Ratio in series [13] amounted to 2. Further, in series [15], the Activity came to 63.7%. Moreover, in series [16], the remaining at 3 h is 65.6%. Also, the result in [17], in series [19] and in series [20] was Active. Further, the Drug uptake result in series [18] is listed as “Active”. Moreover, the Kp at 4 h in [9] was determined as 337.

Consider `Cc1cc(O)cc(C)c1C[C@H](NC(=O)[C@@H]1CCCN1C(=O)[C@H](CCCNC(=N)N)NC(=O)[C@H](CCCNC(=N)N)N(C)C(=O)[C@@H]1CCCN1C(=O)[C@H](CCCCN)NC(=O)[C@@H](CO)NC(=O)[C@@H](CO)NC(=O)[C@@H](CO)NC(=O)[C@H](Cc1cn(CCNC(=O)[C@H](CCCNC(=N)N)NC(=O)[C@H](CC(C)C)NC(=O)CCC(=O)O)nn1)NC(=O)CN1CCN(CC(=O)O)CCN(CC(=O)O)CCN(CC(=O)O)CC1)C(=O)N[C@H](C(=O)N[C@@H](CC(C)C)C(=O)O)C(C)(C)C`, for which, in series [15], the Activity came out at 65%. In series [16], the remaining at 3 h is 74.3%. In addition, the result in series [17], in series [19] and in [20] was inactive. Also, the Drug uptake result in [18] is “Active”.
